As a reminder, the GI50 is the concentration giving 50% growth inhibition. Read a high GI50 as lower sensitivity of the cells. Usually IC50 stands for the midpoint of a concentration-inhibition curve.

The source of these data is ChEMBL document CHEMBL1149197, “Design and synthesis of beta-amino-alpha-hydroxy amide derivatives as inhibitors of MetAP2 and HUVEC growth” (Bioorg Med Chem Lett, 2004).

≈ marks a conversion by molar mass, not a printed value.

Common to all, as to format: functional
Assay [1] concerns HUVEC. Description: Anti-proliferative activity against human umbilical vein endothelial cells (HUVECs). Summed up:
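HUVECs seeded at 1500 cells/well and cultured 24 h at 37 °C, then exposed to a dose-response series of compound for 24 h. Proliferation was read as ³H-thymidine incorporation by scintillation proximity assay. GI₅₀ was taken from plots of percent-of-control ³H-thymidine uptake versus compound concentration.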

The test system of assay [2] is HUVEC. Description: In vitro anti-proliferative activity against human umbilical vein endothelial cells at 5 uM. As to conditions: for inhibition of growth at 5 µM: Homo sapiens, HUVEC, read-out: GI.
The species named for the next assay is Bos taurus. Description: Anti-proliferative activity against calf endothelial cells. Conditions: endothelial cell.

In the assay with HUVEC [1] (Homo sapiens, HUVEC), `COc1cc(/C=C/C(=O)Nc2ccc(NC(=O)[C@@H](O)[C@H](N)CCc3ccccc3)cc2)cc(OC)c1OC` returned a GI50 of 850 nM. Moreover, the inhibition of growth at 5 µM in the assay with HUVEC [2] was above 98%. In turn, `COc1cc(/C=C/C(=O)Nc2ccc(NC(=O)[C@@H](O)[C@H](N)CC3CCCCC3)cc2)cc(OC)c1OC` (stereo in doubt; 11) registered a GI50 with HUVEC [1] of 670 nM. The inhibition of growth at 5 µM in the assay on HUVEC [2] is above 98%. For `CCSCC[C@@H](N)[C@H](O)C(=O)Nc1ccc(NC(=O)c2cc(OC)c(OC)c(OC)c2)cc1` (single isomer, unassigned), in the assay on HUVEC [2], the inhibition of growth at 5 µM is 20%. On to `COc1cc(/C=C/C(=O)Nc2ccc(NC(=O)[C@@H](O)[C@H](N)CC3CCCCC3)cc2)cc(OC)c1OC` (stereo in doubt), for which growth with HUVEC [1] was halved (GI50) at 2000 nM. The “growth inhibition (GI)” value in the assay on HUVEC [2] was 96%.

Consider `CCSCC[C@@H](N)[C@H](O)C(=O)Nc1ccc(NC(=O)/C=C/c2cc(OC)c(OC)c(OC)c2)cc1`, for which the inhibition of growth at 5 µM in the assay on HUVEC [2] is 89%. Regarding `CCOc1ccc(CCC(=O)Nc2ccc(NC(=O)[C@@H](O)[C@H](N)CC3CCCCC3)cc2)cc1`, in the assay with HUVEC [2], the inhibition of growth at 5 µM is 42%.

As for `CCOc1ccc(/C=C/C(=O)Nc2ccc(NC(=O)C(O)C(N)CCSCC)cc2)cc1` (single isomer, unassigned), the inhibition of growth at 5 µM in the assay on HUVEC [2] amounted to 91%. Same read-out and setting: then `CCSCC[C@@H](N)[C@H](O)C(=O)Nc1ccc(NC(=O)c2ccc(OC)cc2)cc1` (single isomer, unassigned), with 15%. As for `COc1cc(/C=C/C(=O)Nc2ccc(NC(=O)[C@@H](O)[C@H](N)CCC3CCCCC3)cc2)cc(OC)c1OC`, in the assay with HUVEC [1] (Homo sapiens, HUVEC), it took 800 nM to inhibit growth by half (GI50). In the assay with HUVEC [2], the inhibition of growth at 5 µM is above 98%. As to `COc1cc(/C=C/C(=O)NC2CCC(NC(=O)[C@@H](O)[C@H](N)CCc3ccccc3)CC2)cc(OC)c1OC` (some centres not stated), the inhibition of growth at 5 µM in the assay on HUVEC [2] was 46%.

On to `COc1cc(/C=C/C(=O)O[C@@H]2CC[C@]3(CO3)[C@@H]([C@]3(C)O[C@H]3CCC=C(C)C)[C@@H]2OC)cc(OC)c1OC`, for which the IC50 in the assay filed under Bos taurus was 3e-05 ng/mL (≈ 5.81e-05 nM). As to `CCSCCC(N)C(O)C(=O)Nc1ccc(NC(=O)/C=C/c2ccc(OC)cc2)cc1` (single isomer, unassigned), the inhibition of growth at 5 µM in the assay with HUVEC [2] was determined as 43%. As to `COc1cc(NC(=O)[C@@H](O)[C@H](N)CC2CCCCC2)ccc1NC(=O)/C=C/c1cc(OC)c(OC)c(OC)c1`, in the assay on HUVEC [1] (Homo sapiens, HUVEC), the 50% growth inhibitory concentration (GI50) came out at 1200 nM. In addition, the inhibition of growth at 5 µM in the assay with HUVEC [2] is above 98%.

As for `COc1cc(NC(=O)/C=C/c2cc(OC)c(OC)c(OC)c2)ccc1NC(=O)[C@@H](O)[C@H](N)CCc1ccccc1`, the GI50 in the assay with HUVEC [1] (Homo sapiens, HUVEC) is 700 nM. For the same molecule, the inhibition of growth at 5 µM in the assay with HUVEC [2] was above 98%. With `CCSCC[C@@H](N)[C@H](O)C(=O)Nc1ccccc1`, in the assay on HUVEC [2], the inhibition of growth at 5 µM turned out to be 0%. In the assay with HUVEC [1] (Homo sapiens, HUVEC), `CCOc1ccc(/C=C/C(=O)Nc2ccc(NC(=O)[C@@H](O)[C@H](N)CC3CCCCC3)cc2)cc1` gave a GI50 of 1000 nM. The inhibition of growth at 5 µM in the assay on HUVEC [2] was above 98%. Turning to `CCSCCC(N)C(O)C(=O)Nc1ccc(NC(=O)/C=C/c2ccccc2)cc1` (single isomer, unassigned), the inhibition of growth at 5 µM in the assay on HUVEC [2] was determined as 48%. For `COc1cc(/C=C/C(=O)Nc2ccc(NC(=O)[C@@H](O)[C@H](N)CCc3ccccc3)c(C)c2)cc(OC)c1OC`, in the assay on HUVEC [1] (Homo sapiens, HUVEC), halving of growth (GI50) required 2300 nM. Further, the inhibition of growth at 5 µM with HUVEC [2] was found to be 92%. For `COc1cc(/C=C/C(=O)NC2CCC(NC(=O)[C@@H](O)[C@H](N)CC3CCCCC3)CC2)cc(OC)c1OC` (some centres not stated), the inhibition of growth at 5 µM in the assay on HUVEC [2] was found to be 52%.

The molecule `COc1cc(/C=C/C(=O)Nc2ccc(NC(=O)[C@@H](O)[C@H](N)CC3CCCCC3)cc2C)cc(OC)c1OC` registered a GI50 with HUVEC [1] (Homo sapiens, HUVEC) of 1800 nM. Also, the inhibition of growth at 5 µM with HUVEC [2] was above 98%. For the molecule `COc1cc(/C=C/C(=O)Nc2ccc(NC(=O)[C@@H](O)[C@H](N)Cc3ccccc3)cc2)cc(OC)c1OC`, the inhibition of growth at 5 µM in the assay on HUVEC [2] stood at 93%. With `CCOc1ccc(/C=C/C(=O)Nc2ccc(NC(=O)[C@@H](O)[C@H](N)CCc3ccccc3)cc2)cc1`, the GI50 in the assay on HUVEC [1] (Homo sapiens, HUVEC) was found to be 1800 nM. For the same molecule, the inhibition of growth at 5 µM in the assay with HUVEC [2] is above 98%.
